MrgX1 PAM – human MrgX1 positive allosteric modulation, primary screen; Q96LB2; B-score at 10 µM; MrgX1-HEK293, Fluo-4 calcium flux, FDSS; stronger effect = higher value; hit rate 0.63% among 310,000; AID 588675;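 active = plate-corrected calcium response at least 3 library SD above typical, normal starting fluorescence, not activating the receptor alone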;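 also: compound read alongside a low EC10 to EC30 dose of BAM8-22 agonist; peak minus trough fluorescence over baseline measured at the second addition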
Target sequence (Q96LB2 whole entry, looked up): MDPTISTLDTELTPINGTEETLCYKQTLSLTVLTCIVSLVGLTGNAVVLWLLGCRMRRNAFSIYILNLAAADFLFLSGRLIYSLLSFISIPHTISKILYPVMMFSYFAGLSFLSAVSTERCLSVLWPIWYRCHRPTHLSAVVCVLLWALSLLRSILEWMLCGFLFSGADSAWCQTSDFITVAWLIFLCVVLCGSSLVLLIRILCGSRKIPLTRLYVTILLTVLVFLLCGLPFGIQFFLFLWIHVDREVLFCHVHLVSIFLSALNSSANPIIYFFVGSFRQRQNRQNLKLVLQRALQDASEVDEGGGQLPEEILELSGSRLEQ
MrgX1 antagonist – human MrgX1 receptor antagonism, primary screen | MRGX1-HEK293 calcium flux, Fluo-4, BAM8-22 antagonism; stronger effect = lower value | B-score at 10 µM | hit rate 1.3% among 310,000 | AID 588676 | Q96LB2;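 active = calcium-response B-score plate-corrected more than 3 library SD below zero, starting fluorescence within 5 deviations, no agonist response on first addition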;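 also: peak minus trough fluorescence over baseline after final BAM8-22 challenge near maximal dose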
MrgX1 agonist – agonists of human MrgX1 receptor | Q96LB2 | MrgX1-HEK293 cells, Fluo-4 calcium fluorescence, agonist mode; stronger effect = higher value | B-score at 10 µM | hit rate 0.44% among 310,000 | AID 588627;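 active = calcium response B-score plate-corrected fluorescence ratio at least 3 library SD, with starting fluorescence B-score inside 5 SD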
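Assay system: stable human MrgX1 HEK293 cell line. Quantity: 15,000 cells per well. Schedule: cells plated overnight, dye loaded 0.5 h 37 °C, 0.5 h room temperature. Detection: Fluo-4 NW calcium-flux fluorescence, kinetic read. Read-out basis: peak-minus-minimum fluorescence over baseline, converted to B scores. Control set: positive and negative control wells on each plate.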
RGS4 pot – potentiators or activators of RGS4; HEK293 M3R/inducible RGS4, carbachol calcium flux Fluo4; stronger effect = lower value; B-score at 10 µM; hit rate 0.92% among 310,000; AID 463111;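 active = B-score of the integrated calcium signal more than 4 SD below the library mean, with starting fluorescence not abnormally high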;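 also: negative B-score means reduced calcium response which marks RGS4 activation or potentiation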
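System – HEK293 FlpIn-TREx cells, stable M3R, doxycycline-inducible RGS4 · Reagent – ECmax carbachol challenge · Times – compound preincubation 20 min at room temperature before agonist · Technique – Fluo4 fluorescence kinetic imaging of calcium · Measure – B score of integrated Fluo4 ratio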
RGS4 block – human RGS4 inhibition; P49798; HEK293 M3R/RGS4 inducible, Fluo-4 calcium flux; stronger effect = higher value; triggered by carbachol at its EC20; B-score at 10 µM; hit rate 0.45% among 310,000; AID 463165;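 active = B-score, a plate-corrected calcium signal, over three deviations above library mean, with baseline fluorescence within five deviations of library mean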;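 also: RGS4 expression induced by doxycycline in cells with stable M3 receptor; B-score is computed from the integrated fluorescence ratio over baseline after carbachol; higher B-score means a larger calcium signal and so more RGS4 inhibition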
Target sequence (P49798 whole entry, looked up): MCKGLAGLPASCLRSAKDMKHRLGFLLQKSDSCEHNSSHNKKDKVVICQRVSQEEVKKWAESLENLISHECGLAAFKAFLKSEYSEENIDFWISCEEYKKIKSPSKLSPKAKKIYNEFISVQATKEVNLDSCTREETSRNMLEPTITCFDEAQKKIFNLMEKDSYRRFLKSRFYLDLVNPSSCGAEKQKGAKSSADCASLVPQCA
RGS4 block valid – validation of RGS4 inhibitors; calcium response, % at 10 µM; shares compounds with RGS4 block; hit rate 65% among 1,700; HEK293 M3R/RGS4, carbachol calcium Fluo-4 fluorescence; carbachol added at its EC20; 0 = buffer wells, 100 = carbachol control;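 active = duplicate-averaged calcium response above the buffer-only control mean plus 5 SD of those controls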;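 also: integrated fluorescence ratio F max minus min over baseline F0; higher response in RGS4-induced cells means RGS4 inhibition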
M3R Ca ctr – non-induced cell nonspecific activity of RGS4 inhibitors | hit rate 20% among 1,900 | AID 493000 | HEK293 M3R non-induced, carbachol calcium Fluo-4; submaximal (EC20) carbachol stimulus; buffer wells 0%, carbachol control wells 100% | shares compounds with RGS4 block | activity (percent), % at 10 µM; call rule not given here;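 also: RGS4 induction absent so cells express M3R without RGS4; higher means more calcium signal and flags a non-specific hit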
RGS4 inh ctr2 – second counter-screen for RGS4 inhibitors: non-induced cells without carbachol; hit rate 22% among 1,900; calcium response (agonist-mode artifact), % at 10 µM; HEK293 M3R/RGS4 non-induced, Fluo-4 calcium, no carbachol; normalised: buffer wells 0%, carbachol wells 100%; shares compounds with RGS4 block;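 active = duplicate-averaged calcium rise in uninduced cells above buffer wells' mean plus 5 SD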
Active calls of the source: *; i = inactive; nt = no result shown. Most compounds without a hit are left out; they make up all but 3.5% or so of the library.

SMILES	MrgX1 PAM	MrgX1 antagonist	MrgX1 agonist	RGS4 pot	RGS4 block	RGS4 block valid	M3R Ca ctr	RGS4 inh ctr2
COc1ccc(C)cc1NS(=O)(=O)c1ccc(NC(=O)CN(c2cc([N+](=O)[O-])ccc2C)S(C)(=O)=O)cc1	i	i	i	i	i	nt	i	i
CCC1S/C(=N/N=C/c2cccs2)NC1=O (stereo not given)	i	i	i	i	i	nt	i	i
N#Cc1ccc(/C=C/C(=O)c2ccco2)cc1	i	i	i	i	i	nt	nt	nt
CCOC(=O)N1CCN(C(=O)c2c(Cl)cnn2C)CC1	i	i	i	i	i	nt	nt	nt
O=C(NNS(=O)(=O)c1ccc2ccccc2c1)C1CCN(Cc2ccccc2)CC1	i	i	i	i	i	nt	nt	nt
CN(CC(=O)Nc1ccc(Cl)c(C(F)(F)F)c1)C(=O)Cc1c[nH]c2ccccc12	i	i	i	i	5.9*	18%*	i	i
Nc1nc(Nc2ccc(Cl)cc2)nc2ccccc12	i	i	i	i	22*	i	i	i
O=C(OCn1ncc(Cl)c(Cl)c1=O)c1ccccc1Cl	i	i	i	i	7.4*	15%*	40%*	i
Cc1ccc(-c2nc(NC(=O)c3ccc(S(=O)(=O)N(CCC#N)CCC#N)cc3)sc2-c2ccccc2)cc1	i	i	i	i	i	nt	nt	nt
Cc1ccc(-c2cc(-c3ccc4c(c3)OCO4)c(C#N)c(N)n2)o1	i	i	i	i	8.8*	i	i	i
CC1CCc2nc3ccccc3c(C(=O)OCC(=O)N3CCc4ccccc43)c2C1 (stereo not given)	i	i	i	i	i	nt	nt	nt
CC(=O)c1ccc(OCCNS(=O)(=O)c2ccc(-n3cnnn3)cc2)cc1	i	i	i	i	i	nt	nt	nt
Cc1cc(C(=O)N2CCCC(CCC(=O)N3CCN(c4ccccn4)CC3)C2)c(C)o1 (stereo not given)	i	i	i	i	i	nt	nt	nt
CCn1nc(NS(=O)(=O)c2ccccc2)c2cc3cccc(C)c3nc21	i	i	i	i	i	nt	i	i
CCN(C(=O)COc1ncnc2scc(-c3ccc(F)cc3)c12)C1CCS(=O)(=O)C1 (stereo not given)	i	i	i	i	i	nt	nt	nt
CCOc1ccc(CCNC(=O)COC(=O)c2ccc(S(C)(=O)=O)cc2)cc1OCC	i	i	i	i	i	nt	nt	nt
Cc1cc(O)ccc1N=Cc1c(C(F)(F)F)[nH][nH]c1=O	i	i	i	i	6.8*	18%*	i	21%*
Cc1cc(C(=O)CCC(=O)NC(C)c2ccc(S(N)(=O)=O)cc2)c(C)s1 (stereo not given)	i	i	i	i	i	nt	nt	nt
O=C1c2cccc3c([N+](=O)[O-])c(O)cc(c23)C(=O)N1Nc1ccccc1	i	i	i	i	6.3*	12%*	i	i
CCS(=O)(=O)Nc1ccccc1C(N)=O	i	i	i	i	i	nt	nt	nt
Cc1nnsc1S(=O)(=O)Cc1ccccc1C(F)(F)F	i	i	i	i	i	nt	nt	nt
O=[N+]([O-])c1ccc(OCC(O)CN(C2CCCCC2)C2CCCCC2)cc1 (stereo not given)	i	i	i	i	i	nt	nt	nt
COc1ccc(CCN2C(=O)c3[nH]nc(-c4ccccc4O)c3C2c2cccc(Cl)c2)cc1 (stereo not given)	i	i	i	i	i	nt	nt	nt
CCOC(=O)/C(C#N)=C\c1ccc2c(c1)OCO2	i	i	i	i	i	nt	nt	nt
CCCOc1ccc2c(c1)C(=NN=C(N)N)c1cc(OCCC)ccc1-2	i	i	i	i	4.7*	8.0%*	i	i
SMILES	MrgX1 PAM	MrgX1 antagonist	MrgX1 agonist	RGS4 pot	RGS4 block	RGS4 block valid	M3R Ca ctr	RGS4 inh ctr2
COc1cccc(/C=N/Nc2nc3ccccc3n3cnnc23)c1	i	i	i	i	i	nt	nt	nt
Fc1ccc2c(c1)/C(=N/Nc1ccccn1)CCS2	i	i	i	i	12*	14%*	i	i
COc1ccc(C(c2nnnn2C2CCCC2)N2CCN(C(=O)c3ccco3)CC2)cc1OC (stereo not given)	i	i	i	i	i	nt	nt	nt
O=C(O)CN1C(=O)/C(=C/c2ccccc2Cl)Oc2ccccc21	i	i	i	i	6.5*	22%*	31%*	i
COCCNC(=O)C(OC(=O)c1ccco1)c1ccccc1F (stereo not given)	i	i	i	i	i	nt	nt	nt
Cc1cc(C(=O)COC(=O)c2ccccc2Br)c(C)n1CC1CCCO1 (stereo not given)	i	i	i	i	i	nt	nt	nt
CSc1ccc(S(=O)(=O)Nc2ccc(S(=O)(=O)Nc3ccc(C)cc3)cc2)cc1	i	i	i	i	5*	28%*	i	i
COc1ccccc1N1CCN(Cc2cn[nH]c2-c2ccc(F)cc2)CC1	i	i	i	i	i	i	50%*	i
CCOC(=O)[C@@H]1[C@H]2COc3cc(OC)ccc3[C@@H]2N2C(=O)N(c3ccc(Cl)cc3)C(=O)[C@]12C	i	i	i	i	i	i	i	i
O=C1OC(c2ccc(F)cc2)=C/C1=C\c1ccc(O)cc1	i	i	i	i	i	nt	nt	nt
CC(C)(C)c1ccc(/C=C(\c2nc3ccccc3[nH]2)S(=O)(=O)c2ccccc2)cc1	i	i	i	i	i	i	i	i
CCCC(O)(CCN1CCOCC1)c1ccc(Cl)cc1 (stereo not given)	i	i	i	i	i	nt	nt	nt
COc1cc(/C=C2\S/C(=N/S(=O)(=O)c3ccc(C)cc3)NC2=O)c([N+](=O)[O-])cc1OC	i	i	i	i	i	i	38%*	i
CCOC(=O)/C(C#N)=C/c1cn(CCC(=O)O)nc1-c1ccc(Cl)cc1	i	i	i	i	i	i	i	i

High-throughput results deposited in PubChem BioAssay by Johns Hopkins Ion Channel Center.
